These results are taken from ChEMBL document CHEMBL3808321, “LAT-1 activity of meta-substituted phenylalanine and tyrosine analogs” (Bioorg Med Chem Lett, 2016).

In general, inhibition refers to the change of the read-out against control, counted positive when it falls. By IC50 is commonly meant the midpoint of a concentration-inhibition curve.

The target in test [1] is T1, Large neutral amino acids transporter small subunit 1 (Homo sapiens, UniProt Q01650). Description: Substrate activity at human LAT1 expressed in HEK cells assessed as efflux rate of [3H]-gabapentin at 200 uM after 5 to 180 secs by scintillation counting based trans-stimulation assay. Type of test: cell-based. The conditions noted are these: HEK293. The method, boiled down:
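HEK-hLAT1 cells were preloaded with [3H]-gabapentin, then incubated with test agent at 200 μM. Efflux rate (fmol/min) was compared with efflux in the agent's absence and with L-leucine and L-arginine as positive and negative controls and L-phenylalanine and L-tyrosine as parent amino acids. Mean of at least three experiments.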

The target of test [2] is T1, Large neutral amino acids transporter small subunit 1. Description: Inhibition of human LAT1 expressed in HEK cells assessed as reduction in uptake of [3H]-gabapentin at 200 uM after 3 mins by scintillation counting based cis-inhibition assay. The test is classed as cell-based. The conditions noted are these: HEK293. The method, boiled down: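 HEK cells stably transfected with human LAT-1 cDNA. Test agent at 200 μM competed with [3H]-gabapentin for cellular uptake. Results are % inhibition relative to background signal without inhibitor, with mean of at least three experiments.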

The target is the same in test [3]. Description: Inhibition of human LAT1 expressed in HEK cells assessed as reduction in uptake of [3H]-gabapentin after 3 mins by scintillation counting based cis-inhibition assay. The test is classed as cell-based, HEK293.

T1 sequence (Q01650 whole entry): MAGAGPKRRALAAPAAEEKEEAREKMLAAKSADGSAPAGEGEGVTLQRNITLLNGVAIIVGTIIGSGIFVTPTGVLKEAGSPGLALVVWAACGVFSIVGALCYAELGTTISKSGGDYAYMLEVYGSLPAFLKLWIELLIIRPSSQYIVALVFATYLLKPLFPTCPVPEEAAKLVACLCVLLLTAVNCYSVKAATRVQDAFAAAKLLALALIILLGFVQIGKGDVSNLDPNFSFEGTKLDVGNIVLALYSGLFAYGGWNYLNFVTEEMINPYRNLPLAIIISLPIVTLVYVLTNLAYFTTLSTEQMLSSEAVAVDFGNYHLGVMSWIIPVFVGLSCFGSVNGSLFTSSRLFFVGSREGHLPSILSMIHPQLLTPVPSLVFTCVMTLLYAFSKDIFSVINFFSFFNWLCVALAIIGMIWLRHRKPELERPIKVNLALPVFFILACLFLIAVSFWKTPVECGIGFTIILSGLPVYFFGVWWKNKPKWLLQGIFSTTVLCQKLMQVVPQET

Turning to `CC(C)(C)c1cc(C[C@H](N)C(=O)O)ccc1O`, in test [1], the Activity stood at 1.5 fmol/min. Further, the inhibition in test [2] is 81%.
The like results for `N[C@@H](Cc1ccccc1)C(=O)O` were, in that order, 3.6 fmol/min and 85%.
For the molecule `N[C@@H](Cc1cccc(Cc2ccccc2)c1)C(=O)O`, in test [1], the Activity was found to be 0.8 fmol/min. The inhibition in test [2] stood at 98%. Further, in test [3], the IC50 was 7.3 µM.
For `N[C@@H](Cc1ccc(O)c(Cl)c1)C(=O)O`, the Activity in test [1] is 2.7 fmol/min. In addition, in test [2], the inhibition was determined as 63%.
For `CCc1cc(C[C@H](N)C(=O)O)ccc1O`, in that order: 2.4 fmol/min and 68%.
On to `N[C@@H](Cc1ccc(O)c(-c2ccccc2)c1)C(=O)O`, for which the Activity in test [1] was found to be 1.2 fmol/min. The inhibition in test [2] came out at 83%.
The like results for `N[C@@H](Cc1cccc(F)c1)C(=O)O` were, in that order, 2.3 fmol/min and 79%.
For `N[C@@H](Cc1ccc(O)c(F)c1)C(=O)O`, in that order: 3 fmol/min and 63%.
For `Cc1ccc(C[C@H](N)C(=O)O)cc1`, in that order: 2.7 fmol/min and 86%.
Consider `CC(C)C[C@H](N)C(=O)O`, for which the Activity in test [1] is 3.5 fmol/min. In test [2], the inhibition came out at 78%.
On to `N[C@@H](Cc1ccc(O)cc1)C(=O)O`, for which, in test [1], the Activity is 2.1 fmol/min. Also, the inhibition in test [2] turned out to be 68%.
In the case of `COc1ccc(C[C@H](N)C(=O)O)cc1C`, the Activity in test [1] worked out at 2.9 fmol/min. Further, in test [2], the inhibition amounted to 75%.
For `CC(C)c1cccc(C[C@H](N)C(=O)O)c1`, in that order: 1.7 fmol/min and 91%.
For `CC(C)(C)c1cccc(C[C@H](N)C(=O)O)c1`, in that order: 1.5 fmol/min and 87%.
For `Cc1cc(C[C@H](N)C(=O)O)ccc1O`, in that order: 3.3 fmol/min and 56%.
For `CC(C)c1cc(C[C@H](N)C(=O)O)ccc1O`, in test [1], the Activity was 2.8 fmol/min. For the same molecule, the inhibition in test [2] was 80%.
In the case of `N[C@@H](Cc1cccc(Br)c1)C(=O)O`, in test [1], the Activity worked out at 3 fmol/min. Besides, in test [2], the inhibition was 86%.
On to `N=C(N)NCCC[C@H](N)C(=O)O`, for which, in test [1], the Activity was 0.8 fmol/min. Moreover, the inhibition in test [2] is 49%.
As for `N[C@@H](Cc1ccc(O)c(Cc2ccccc2)c1)C(=O)O`, the Activity in test [1] came out at 1.3 fmol/min. Moreover, the inhibition in test [2] amounted to 96%. Also, in test [3], the IC50 is 9.1 µM.
As to `N[C@@H](Cc1cccc(Cl)c1)C(=O)O`, the Activity in test [1] stood at 2.6 fmol/min. The inhibition in test [2] is 84%.
`N[C@@H](Cc1ccc(O)c(Br)c1)C(=O)O`: the Activity in test [1] worked out at 1.8 fmol/min. Also, in test [2], the inhibition was 86%.
Turning to `CCc1cccc(C[C@H](N)C(=O)O)c1`, the Activity in test [1] stood at 3.1 fmol/min. In test [2], the inhibition was 77%.
Regarding `N[C@@H](Cc1cccc(-c2ccccc2)c1)C(=O)O`, the Activity in test [1] is 0.8 fmol/min. The inhibition in test [2] worked out at 98%. Besides, the IC50 in test [3] was determined as 6.6 µM.
Turning to `N[C@@H](Cc1cccc(I)c1)C(=O)O`, the Activity in test [1] was 1.9 fmol/min. Also, in test [2], the inhibition is 91%.
The like results for `N[C@@H](Cc1ccc(O)c(I)c1)C(=O)O` were, in that order, 2.4 fmol/min and 77%.
